The results in this text go back to ChEMBL document CHEMBL4433207, “Novel Isoxazole Derivatives with Potent FXR Agonistic Activity Prevent Acetaminophen-Induced Liver Injury” (ACS Med Chem Lett, 2019).

Converted amounts (≈) assume the structure as drawn. The source made the active and inactive calls.

Data set [1] addresses T1, G-protein coupled bile acid receptor 1 (Homo sapiens) (UniProt Q8TDU6).
T1 sequence (whole entry): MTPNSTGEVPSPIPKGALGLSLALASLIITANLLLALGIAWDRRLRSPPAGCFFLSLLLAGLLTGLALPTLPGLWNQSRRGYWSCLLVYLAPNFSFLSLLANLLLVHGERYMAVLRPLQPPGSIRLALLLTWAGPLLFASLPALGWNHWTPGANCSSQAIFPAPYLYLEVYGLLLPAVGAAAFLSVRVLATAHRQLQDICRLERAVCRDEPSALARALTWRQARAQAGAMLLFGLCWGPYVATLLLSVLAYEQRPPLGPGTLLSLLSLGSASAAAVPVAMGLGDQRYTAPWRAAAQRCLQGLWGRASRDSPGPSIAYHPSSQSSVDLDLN
Put plainly: Agonist activity at human GPBAR1 expressed in HEK293T cells at 10 uM after 18 hrs by cAMP response element driven luciferase reporter gene assay. The data set is classed as functional, cell-based. On the technique in general: Reporter assays use an easily measured gene product as a stand-in for the process of interest.

Data set [2] in a line: Half life in rat liver microsomes at 1 uM up to 40 mins by LC-MS/MS method. (In general: Liver microsomes are a subcellular fraction often used to study metabolism.)
The nature of data set [3]: Metabolic stability in rat liver microsomes assessed as compound remaining at 1 uM up to 40 mins by LC-MS/MS method relative to control.
Data set [4] is described as follows: Intrinsic clearance in rat liver microsomes at 1 uM up to 40 mins by LC-MS/MS method. Particulars: read-out: CLH.
Data set [5] in a line: Aqueous solubility of compound in phosphate buffer at pH 7.4//MeOH after 24 hrs by LC-MS/MS method. The data set is classed as physicochemical.
Data set [6] has as its system Mus musculus. Put plainly: Hepatoprotective activity against APAP-induced acute liver injury in C57BL/6N mouse assessed as reduction in plasma AST levels at 30 mg/kg, po administered 45 mins after APAP challenge. The data set is classed as functional, organism-based. In a few lines: (§1)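 C57Bl6 mice given a single 500 mg/kg APAP dose, with test agent at 30 mg/kg; surviving mice sacrificed 24 h later, blood and liver collected. Endpoints: serum AST/ALT, liver H&E histology, hepatic Ugt1a1/Ugt2b1/Sult1a1 mRNA, hepatic GSH, SOD activity and MDA, and plasma APAP, APAP-glucuronide and APAP-sulfate by LC–MS/MS. Mean ± SEM, 5–8 animals per group.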

Data set [7] deals with Mus musculus. The data set can be described thus: Hepatoprotective activity against APAP-induced acute liver injury in C57BL/6N mouse assessed as reduction in plasma ALT levels at 30 mg/kg, po administered 45 mins after APAP challenge. The data set is classed as functional, organism-based. In a few lines: as §1
Data set [8] addresses T2, Oxysterols receptor LXR-alpha (Homo sapiens) (UniProt Q13133).
T2 sequence (whole entry): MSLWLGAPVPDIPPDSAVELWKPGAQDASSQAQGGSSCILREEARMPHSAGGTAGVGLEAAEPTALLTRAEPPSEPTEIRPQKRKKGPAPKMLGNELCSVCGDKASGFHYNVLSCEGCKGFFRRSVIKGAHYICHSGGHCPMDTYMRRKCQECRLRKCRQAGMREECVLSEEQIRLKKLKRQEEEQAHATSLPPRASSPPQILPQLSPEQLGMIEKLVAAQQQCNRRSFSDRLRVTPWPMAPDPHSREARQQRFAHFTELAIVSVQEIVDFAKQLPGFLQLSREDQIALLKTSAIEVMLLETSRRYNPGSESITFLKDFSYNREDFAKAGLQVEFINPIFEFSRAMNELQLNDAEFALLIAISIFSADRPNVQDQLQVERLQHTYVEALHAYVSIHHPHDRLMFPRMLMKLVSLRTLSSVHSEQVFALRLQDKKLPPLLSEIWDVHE
Put plainly: Transactivation of Gal4-fused LXRalpha LBD (unknown origin) expressed in HepG2 cells at 10 uM after 18 hrs by dual-glo luciferase assay. The data set is classed as cell-based.

The target in data set [9] is T3, Peroxisome proliferator-activated receptor gamma (Homo sapiens) (UniProt P37231).
T3 sequence (whole entry): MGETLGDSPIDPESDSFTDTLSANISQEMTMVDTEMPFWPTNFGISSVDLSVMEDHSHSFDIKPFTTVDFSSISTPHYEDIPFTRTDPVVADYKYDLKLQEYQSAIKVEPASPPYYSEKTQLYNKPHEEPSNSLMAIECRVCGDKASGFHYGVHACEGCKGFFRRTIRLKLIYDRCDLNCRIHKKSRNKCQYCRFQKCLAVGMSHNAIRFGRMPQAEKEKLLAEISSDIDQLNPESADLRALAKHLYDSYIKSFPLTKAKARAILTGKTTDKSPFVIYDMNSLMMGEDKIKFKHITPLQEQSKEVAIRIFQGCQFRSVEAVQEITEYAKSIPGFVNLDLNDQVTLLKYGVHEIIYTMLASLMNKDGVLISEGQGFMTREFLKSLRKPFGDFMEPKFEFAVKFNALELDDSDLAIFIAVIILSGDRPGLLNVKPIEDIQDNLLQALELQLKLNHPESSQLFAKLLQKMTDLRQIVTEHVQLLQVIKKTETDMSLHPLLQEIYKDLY
Put plainly: Transactivation of Gal4-fused PPARgamma LBD (unknown origin) expressed in HepG2 cells at 10 uM after 18 hrs by dual-glo luciferase assay. The data set is classed as cell-based.

Data set [10] has as its target T4, Oxysterols receptor LXR-beta (Homo sapiens) (UniProt P55055).
T4 sequence (whole entry): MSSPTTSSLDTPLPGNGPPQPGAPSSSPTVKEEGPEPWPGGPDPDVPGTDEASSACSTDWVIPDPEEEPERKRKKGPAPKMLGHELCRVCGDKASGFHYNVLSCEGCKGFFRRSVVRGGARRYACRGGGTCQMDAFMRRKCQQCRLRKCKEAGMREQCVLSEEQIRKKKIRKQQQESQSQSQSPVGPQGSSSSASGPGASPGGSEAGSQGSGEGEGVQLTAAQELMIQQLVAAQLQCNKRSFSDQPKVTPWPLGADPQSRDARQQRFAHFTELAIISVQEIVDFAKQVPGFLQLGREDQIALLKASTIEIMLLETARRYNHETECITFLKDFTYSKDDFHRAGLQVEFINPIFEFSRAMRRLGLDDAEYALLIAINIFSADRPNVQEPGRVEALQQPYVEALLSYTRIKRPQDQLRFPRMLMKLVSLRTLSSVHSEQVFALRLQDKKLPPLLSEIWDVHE
Put plainly: Transactivation of Gal4-fused LXRbeta LBD (unknown origin) expressed in HepG2 cells at 10 uM after 18 hrs by dual-glo luciferase assay. The data set is classed as cell-based.

Consider `COC(=O)c1ccc(OCc2ccc(OCc3c(-c4c(Cl)cccc4Cl)noc3C(C)C)cc2)cc1`, for which, in data set [1], the outcome was inactive.

On to `CC(C)c1onc(-c2c(Cl)cccc2Cl)c1COc1ccc(COc2cccc(C#N)c2)cc1`, for which the result in data set [1] was inactive.

For `CC(C)c1onc(-c2c(Cl)cccc2Cl)c1COc1ccc(COc2ccc(C#N)cc2)cc1`, the result in data set [1] was inactive.

`CC(C)c1onc(-c2c(Cl)cccc2Cl)c1COc1ccc(-c2cccc(CO)c2)cc1`: in data set [1], the outcome was inactive.

Regarding `CC(C)c1onc(-c2c(Cl)cccc2Cl)c1COc1ccc(-c2cccc(C(=O)O)c2)cc1`, the outcome in data set [1] was inactive.

As to `CC[C@H]1[C@@H](O)[C@@H]2[C@H](CC[C@]3(C)[C@@H]([C@H](C)CCC(=O)O)CC[C@@H]23)[C@@]2(C)CC[C@@H](O)C[C@@H]12` [OBETICHOLIC ACID], in [2], the half-life – broadly, the time needed for the level to fall by half in the phase considered – at 1 µM came out at 21 min. Besides, the share remaining (as a rule, what is left of the initial amount, in per cent) at 40 min, 1 µM in data set [3] was found to be 27%. The microsomal CLint at 1 µM in data set [4] came out at 109 µL/min/mg. Besides, in data set [5], the solubility (as a rule, how much of the substance goes into solution per volume) at 24 h was > 200 µM.

Take `COC(=O)c1cccc(-c2ccc(OCc3c(-c4c(Cl)cccc4Cl)noc3C(C)C)cc2)c1`: in data set [1], the result was inactive.

For the molecule `CC(C)c1onc(-c2c(Cl)cccc2Cl)c1COc1ccccc1`, the result in [1] was inactive.

Take `CC(C)c1onc(-c2c(Cl)cccc2Cl)c1COc1cccc(C#N)c1`: in data set [1], the result was inactive.

On to `CC(C)c1onc(-c2c(Cl)cccc2Cl)c1COc1ccc(S(C)(=O)=O)cc1`, for which the outcome in data set [1] was inactive.

Consider `CC(C)c1onc(-c2c(Cl)cccc2Cl)c1COc1ccc(C(=O)O)cc1`, for which the result in data set [1] was inactive.

For `CC(C)c1onc(-c2c(Cl)cccc2Cl)c1COc1ccc(/C=C/c2cccc(C(=O)O)c2)c(Cl)c1`, the half-life at 1 µM in data set [2] was 41 min. For the same molecule, in data set [3], the amount remaining at 40 min, 1 µM stood at 48%. In addition, the microsomal CLint at 1 µM in data set [4] amounted to 56 µL/min/mg. In [5], this molecule showed a solubility at 24 h of 152 µM (≈ 82.5 µg/mL). For the same molecule, the result in data set [6] and in data set [7] was Active.

Consider `CC(C)c1onc(-c2c(Cl)cccc2Cl)c1COc1cccc(CO)c1`, for which, in data set [1], the result was inactive.

Consider `CC(C)c1onc(-c2c(Cl)cccc2Cl)c1COc1ccc(COc2cccc(C(=O)O)c2)cc1`, for which the result in data set [8], in [9], in data set [10] and in [1] was inactive.

As to `COC(=O)c1cccc(OCc2ccc(OCc3c(-c4c(Cl)cccc4Cl)noc3C(C)C)cc2)c1`, in data set [1], the result was inactive.

On to `COC(=O)c1ccc(OCc2c(-c3c(Cl)cccc3Cl)noc2C(C)C)cc1`, for which, in data set [1], the result was inactive.

Consider `CC(C)c1onc(-c2c(Cl)cccc2Cl)c1COc1ccc(COc2cccc(CO)c2)cc1`, for which the result in data set [1] was inactive.

Take `CC(C)c1onc(-c2c(Cl)cccc2Cl)c1COc1ccc(COc2ccc(CO)cc2)cc1`: the outcome in data set [1] was inactive.

As to `CC(C)c1onc(-c2c(Cl)cccc2Cl)c1COc1ccc(C#N)cc1`, the outcome in [1] was inactive.

For `CC(C)c1onc(-c2c(Cl)cccc2Cl)c1COc1ccc(CO)cc1`, the result in data set [1] was inactive.

`COC(=O)c1cccc(OCc2c(-c3c(Cl)cccc3Cl)noc2C(C)C)c1`: the result in data set [1] was inactive.

As to `CC(C)c1onc(-c2c(Cl)cccc2Cl)c1COc1cccc(C(=O)O)c1`, the outcome in data set [1] was inactive.
